Assay outcomes as filed in PubChem BioAssay.
STEP block: STEP (human) phosphatase inhibition | P54829 | recombinant STEP, OMFP fluorogenic substrate, fluorescence | inhibition, % at 20 µM | actives 0.25% (n = 360,000);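 active means inhibition at 20 µM, scaled per plate between control wells, above about 37%, limit read from the data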
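material = STEP tyrosine phosphatase | reagent = fluorogenic phosphatase substrate OMFP at 25 µM final | doses = single compound dose of 20 µM, 1% DMSO final | schedule = 20 min reaction, room temperature, in the dark | measured by = fluorescence, 480/540 nm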
LMPTP inh: LMPTP (human) inhibition | P24666 | recombinant LMPTP-A, OMFP fluorogenic substrate, fluorescence intensity | actives 0.22% (n = 360,000) | AID 651560 | inhibition, % at 20 µM;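 active means compounds that cut the enzyme signal by at least half of the control window in the single-dose screen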
Target sequence (P24666 whole entry, looked up): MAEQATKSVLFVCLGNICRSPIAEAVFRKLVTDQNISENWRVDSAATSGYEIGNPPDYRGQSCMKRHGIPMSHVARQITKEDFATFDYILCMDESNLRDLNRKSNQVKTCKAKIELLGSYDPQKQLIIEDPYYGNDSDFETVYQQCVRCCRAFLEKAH
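Assay system: LMPTP-A phosphatase enzyme | Input: 0.625 nM enzyme | Also added: Fluorogenic phosphatase substrate OMFP at 400 µM final | Compound dosing: One test concentration per compound, 20 µM, with 3% DMSO overall | Schedule: 50 min enzyme reaction at room temperature, protected from light | Signal: Fluorescence intensity | Benchmarks: no-enzyme and uninhibited controls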
DNMT1 block: blocks human DNA methyltransferase DNMT1. DNMT1 molecular beacon, Hinp1I cleavage, fluorescence. inhibition (reported as % activation of signal), % at 10 µM. actives 0.83% (n = 360,000); in the data active means inhibition above about 50%
SUMO1 PPI mod: SUMO1-SIM interaction modulation; SUMO1 binding to a labelled peptide, TR-FRET, 1 h; inhibition, % at 20 µM; actives 0.33% (n = 360,000); AID 602429; in the data active means inhibition above about 37%
Target sequence (P63165 whole entry, looked up): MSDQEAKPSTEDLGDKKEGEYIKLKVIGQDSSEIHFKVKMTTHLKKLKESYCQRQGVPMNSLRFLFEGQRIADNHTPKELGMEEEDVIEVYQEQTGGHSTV
Scp1 inh: blocks human Scp-1 phosphatase activity; Recombinant Scp1, phosphopeptide, malachite green phosphate absorbance; inhibition, % at 20 µM; AID 493091; actives 0.88% (n = 340,000);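 active means inhibition above about 50% at 20 µM, limit read from the data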
Target sequence (Q9GZU7 76-261 limits assumed): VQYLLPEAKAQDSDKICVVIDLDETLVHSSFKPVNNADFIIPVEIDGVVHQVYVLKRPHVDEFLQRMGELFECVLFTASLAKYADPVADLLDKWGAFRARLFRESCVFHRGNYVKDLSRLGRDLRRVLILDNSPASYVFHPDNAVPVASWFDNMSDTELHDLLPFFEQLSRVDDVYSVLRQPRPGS
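Test system: SCP-1 phosphatase catalytic domain, residues 76-261; measured by: colorimetric phosphate reagent with accelerator and stabiliser, absorbance at 630 nm; timing: enzyme reaction 45 min at room temperature, colour 5 min, stabilisation 30 min; also added: Phosphorylated 17-residue peptide substrate; compound dosing: one concentration, 20 µM, with 1.0% DMSO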
Numbers stand for hits; n = inactive; x = no result shown. Shown are actives, neighbours in structure and some others; about 1.7% of the full set was active somewhere.

SMILES	STEP block	LMPTP inh	DNMT1 block	SUMO1 PPI mod	Scp1 inh
O=S(=O)(c1ccccc1)c1nnn2c1nc(NC1CCN(Cc3ccccc3)CC1)c1ccccc12	n	65.5	n	n	n
O=C(N/N=C/c1c(O)ccc2ccccc12)c1ccc(Br)o1	76.7	64.3	n	n	99.2
C=CCSc1nnc(NC(=O)CSc2nc3ccccc3[nH]2)s1	n	n	n	n	n
CCOc1ccccc1N(C)S(=O)(=O)c1ccc2c(c1)CCN2C(=O)CCC(=O)O	n	n	n	n	n
Cc1ccc(S(=O)(=O)N2C[C@H]3[C@H]4C(=O)N(c5ccccc5)C(=O)[C@H]4C[C@H](OC(=O)NC4CC4)[C@@]3(O)C2)cc1	n	n	n	n	x
O=S(=O)(c1ccc2c(c1)OCCO2)N1CCCN(S(=O)(=O)c2c(F)cccc2F)CC1	n	n	n	n	n
COc1ccc(Cn2c(=O)[nH]c3cc(C(=O)N4CCN(c5ccc(C(C)=O)cc5)CC4)ccc3c2=O)cc1	n	n	n	57	n
CC(C)CS(=O)(=O)C1=NN2C(=N)/C(=C\c3ccc(OC(=O)c4ccco4)cc3)C(=O)N=C2S1	n	n	n	n	69
CCS(=O)(=O)c1ccc(C=NNc2nc3ccccc3o2)cc1	n	n	n	n	n
O=c1cc(SCc2ccc(Cl)cc2Cl)nc[nH]1	n	n	n	n	n
c1coc(-c2cnc3ccccc3n2)c1	n	n	n	n	x
O=C(OCCC12CC3CC(CC(C3)C1)C2)c1ccc(NCc2cc(O)ccc2O)cc1	n	n	n	n	70
CC1CCCC(NC(=O)COC(=O)COc2ccc(C#N)cc2)C1C (stereo not drawn)	n	n	n	n	n
Cc1sc2ncn(CC(=O)NCCCN3CC(C)CC(C)C3)c(=O)c2c1S(=O)(=O)N1CC(C)CC(C)C1 (stereo not drawn)	n	n	n	n	n
CC1(C)C(/C=C/C=C/C=C/C=C2\N(CCCCS(=O)(=O)O)c3ccc4ccccc4c3C2(C)C)=[N+](CCCCS(=O)(=O)[O-])c2ccc3ccccc3c21	n	n	88	110	n
O=C(N/N=C/c1ccc(-c2ccc(S(=O)(=O)Nc3ncccn3)cc2)o1)c1cc2ccccc2cc1O	n	n	85.5	38.9	n
CCc1nnc(NS(=O)(=O)c2ccc(NCc3cc(Cl)cc(Cl)c3O)cc2)s1	n	n	n	n	n
O=C1C(=O)c2ccc(-c3ccccc3)cc2-c2ccccc21	n	n	106.1	41.3	n
CCc1ccc(S(=O)(=O)Nc2cc3c(cc2C)n(C)c(=O)n3C)cc1	n	n	n	n	n
COc1ccc(CCNC(=O)c2ccc3nc(-c4ccco4)c(-c4ccco4)nc3c2)cc1OC	n	64	98	47	89
Nc1ccn(Cc2ccc(F)cc2)n1	n	n	n	76	n
Cc1cc(N/N=C/c2ccccc2O)nc(-c2ccccc2O)n1	n	n	n	42	n
O=C(O)c1cccc(-c2ccc(/C=c3/sc4nc5ccccc5n4c3=O)o2)c1	93.9	n	86.8	103.3	96.3
N=C(N)c1ccc(OCCCCCOc2ccc(C(=N)N)cc2)cc1	n	58	n	n	n
Cc1ccc(OCc2nnc(SCC(N)=O)n2N)cc1	n	n	n	44	n
SMILES	STEP block	LMPTP inh	DNMT1 block	SUMO1 PPI mod	Scp1 inh
Nc1ccc2nc(CCCCCCCCc3nc4ccc(N)cc4[nH]3)[nH]c2c1	n	65	n	n	n
CC(Nc1nc(N2CCNCC2)nc2ccccc12)c1ccccc1 (stereo not drawn)	n	85	n	n	n
O=C(NCCN1CCN(c2cccc(Cl)c2)CC1)c1ccc(CSc2nc3ccncc3[nH]2)cc1	n	83.4	n	n	n
COc1cccc(C2C(C(C)=O)=C(C)Nc3ncnn32)c1 (stereo not drawn)	n	n	n	38	n
Cc1ccccc1CNC(=O)CN1C(=O)c2ccccc2S1(=O)=O	n	n	n	n	n
Cc1ccccc1C1=C/C(=C(\SS/C(C(=O)c2ccc(OCC(=O)O)c(Cl)c2Cl)=C2\C=C(c3ccccc3C)SS2)C(=O)c2ccc(OCC(=O)O)c(Cl)c2Cl)SS1	n	73.1	n	115.8	n
CCOC(=O)C12CNC(=O)C(C(=O)OCC)(CNC1=O)C2	n	n	n	40	n
Nc1ncnc2c1ncn2[C@@H]1O[C@H](C(=O)NS(=O)(=O)c2cccc(F)c2)[C@@H](O)[C@H]1O	n	n	n	n	x
CCOC(=O)C1CCN(S(=O)(=O)c2ccc3c(c2)CC(=O)N3C)CC1	n	n	n	n	69
Cc1cc(O)c(-c2cc(C(=O)Nc3cccnc3)[nH]n2)cc1C	n	n	n	n	n
CCCCCCCCCCCCCCCC[n+]1cccc2ccccc21	n	n	n	82.8	75.2
Cc1[nH]c2ccccc2c1/C=C/c1cc[n+](C)cc1	n	n	n	n	n
CCCS(=O)(=O)c1nc(S(=O)(=O)c2ccc(Cl)cc2)c(N2CCC(O)CC2)s1	n	n	n	n	n
C(=C\c1nc(N2CCCCCC2)c2ccccc2n1)/c1ccccc1	n	56	n	n	n
COc1ccc(C(=O)Nc2nnc(CC(=O)N/N=C/c3ccc(O)cc3O)s2)cc1	n	n	n	79	x
Cc1ccc(/C=C2\C(=N)N3N=C(CC(=O)N4CCCCC4)SC3=NC2=O)cc1	n	n	n	n	n
CCc1ccc(N=C2NC(=O)/C(=C/c3cc(OC)c(OC)c(OC)c3)S2)cc1	n	n	n	n	n
Cc1cc(C)c(C#N)c(SCC(=O)Nc2nonc2N)n1	n	n	n	46.0	n
CCOC(=O)C1=C(COC(=O)Cc2ccc(Br)cc2)NC(=O)NC1C (stereo not drawn)	n	n	n	n	n
O=C(/C=C/c1ccccc1)c1cc(Br)ccc(=O)c1O	n	n	60.8	n	n
O=C(O)c1ccccc1NS(=O)(=O)c1ccc(NN=Cc2cccc(Cl)c2)c([N+](=O)[O-])c1	n	83	n	n	n
O=C(O)c1ccccc1NS(=O)(=O)c1cccc(-n2sc3ccccc3c2=O)c1	n	n	n	n	95
COc1ccc(-c2cc(C(=O)Nc3ccccc3SC)no2)cc1	n	n	n	n	n
